{"source": "paper PMC4269301", "about": "(International journal of peptide research and therapeutics, 2014)", "key": {"GRK5 [1]": {"target": "T1, GRK5 (Homo sapiens, UniProt P34947)", "T1 sequence (P34947 whole entry)": "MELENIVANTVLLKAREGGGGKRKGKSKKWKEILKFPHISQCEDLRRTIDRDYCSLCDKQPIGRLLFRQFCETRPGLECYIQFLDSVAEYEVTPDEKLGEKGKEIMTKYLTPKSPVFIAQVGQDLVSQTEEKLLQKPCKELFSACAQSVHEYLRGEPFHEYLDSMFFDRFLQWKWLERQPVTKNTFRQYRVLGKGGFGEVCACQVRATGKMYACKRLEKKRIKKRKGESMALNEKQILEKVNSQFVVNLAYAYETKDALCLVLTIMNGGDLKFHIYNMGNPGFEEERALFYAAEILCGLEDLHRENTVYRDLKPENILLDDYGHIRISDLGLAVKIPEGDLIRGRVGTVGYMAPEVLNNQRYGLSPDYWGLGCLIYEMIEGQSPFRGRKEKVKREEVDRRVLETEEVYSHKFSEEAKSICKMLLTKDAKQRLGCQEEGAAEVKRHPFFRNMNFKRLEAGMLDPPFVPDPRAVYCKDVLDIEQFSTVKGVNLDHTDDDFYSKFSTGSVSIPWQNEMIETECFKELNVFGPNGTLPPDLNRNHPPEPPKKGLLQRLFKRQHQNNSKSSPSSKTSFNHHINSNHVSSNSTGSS", "assay": "GRK5 phosphorylation of light-activated rhodopsin", "format": "biochemical", "conditions": "for Inhibition of GRK5 phosphorylation of rhodopsin: peptides 10, 30 and 100 μM, four or more experiments in duplicate; for % Inhibition (100 μM) of GRK5 phosphorylation of rhodopsin: 100 μM peptide, 0.5 μM light-activated rhodopsin, 100 μM ATP, 5 min; for inhibition at 100 µM: read-out: % Inhibition (100 μM) of GRK5 phosphorylation of rhodopsin"}, "GRK2 [2]": {"target": "T2, GRK2 (Homo sapiens, UniProt P25098, S670A)", "T2 sequence (P25098 1-689 S670A)": "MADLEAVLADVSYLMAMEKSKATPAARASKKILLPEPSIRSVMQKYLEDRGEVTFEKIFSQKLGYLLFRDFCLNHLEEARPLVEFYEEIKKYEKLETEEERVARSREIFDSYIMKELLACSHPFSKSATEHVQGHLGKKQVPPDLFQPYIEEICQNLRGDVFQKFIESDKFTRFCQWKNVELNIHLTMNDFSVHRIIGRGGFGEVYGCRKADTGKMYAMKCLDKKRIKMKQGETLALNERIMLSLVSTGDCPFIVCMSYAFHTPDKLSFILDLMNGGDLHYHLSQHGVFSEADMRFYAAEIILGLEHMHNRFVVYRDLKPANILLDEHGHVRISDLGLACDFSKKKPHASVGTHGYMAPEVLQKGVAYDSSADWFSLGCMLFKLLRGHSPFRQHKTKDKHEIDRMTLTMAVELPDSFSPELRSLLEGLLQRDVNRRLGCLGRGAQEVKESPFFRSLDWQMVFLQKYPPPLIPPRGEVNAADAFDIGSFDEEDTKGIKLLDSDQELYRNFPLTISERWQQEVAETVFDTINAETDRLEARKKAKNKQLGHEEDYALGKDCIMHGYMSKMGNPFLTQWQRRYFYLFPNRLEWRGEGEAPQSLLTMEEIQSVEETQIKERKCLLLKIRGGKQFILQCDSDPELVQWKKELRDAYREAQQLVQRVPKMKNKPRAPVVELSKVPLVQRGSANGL", "assay": "GRK2 phosphorylation of light-activated rhodopsin", "format": "biochemical", "conditions": "peptides 10, 30 and 100 μM; four or more experiments in duplicate", "summary_of_the_method": "(§1)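 Light-activated (475 nm, 30 s) rhodopsin, 0.5 μM, from urea-stripped bovine ROS. Kinase was purified GRK2 (His₆, S670A, Sf9/baculovirus, Ni-IMAC) or N-terminal His₆ full-length human GRK6, at 10–100 nM. Buffer: 20 mM Tris pH 7.5, 10 mM MgCl₂, 1 mM EDTA, 100 μM [γ³²P]ATP; peptides in DMSO (2–4 %). Ran 5 min, then SDS-PAGE and autoradiography. ≥4 experiments in duplicate, % of control.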"}, "GRK5 [3]": {"target": "T1, GRK5", "assay": "GRK5 phosphorylation of tubulin", "format": "biochemical", "conditions": "0.5 μM tubulin, 30 °C", "summary_of_the_method": "(§2)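 Bovine brain tubulin 500 nM with 100 nM GRK2 (His₆, S670A, Sf9-expressed) or human His₆-GRK5; 20 mM Tris pH 7.5, 1 mM EDTA, 10 mM MgCl₂, 5 μM DTT, 100 μM [γ³²P]ATP; 60 min, 30 °C. 12 % SDS-PAGE; ³²P-tubulin counted from excised bands or by autoradiogram densitometry. Mean ± SEM, ≥4 experiments in duplicate, % of control; one-way ANOVA.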"}, "GRK2 [4]": {"target": "T2, GRK2", "assay": "GRK2 phosphorylation of tubulin", "format": "biochemical", "conditions": "0.5 μM tubulin, 60 min, 30 °C", "summary_of_the_method": "as §2"}, "GRK6": {"system": "GRK6", "assay": "GRK6 phosphorylation of light-activated rhodopsin", "format": "biochemical, human", "conditions": "peptides 10, 30 and 100 μM; four or more experiments in duplicate", "summary_of_the_method": "as §1"}, "GRK7": {"target": "T3, GRK7 (Homo sapiens, UniProt Q8WTQ7)", "T3 sequence (Q8WTQ7 1-553)": "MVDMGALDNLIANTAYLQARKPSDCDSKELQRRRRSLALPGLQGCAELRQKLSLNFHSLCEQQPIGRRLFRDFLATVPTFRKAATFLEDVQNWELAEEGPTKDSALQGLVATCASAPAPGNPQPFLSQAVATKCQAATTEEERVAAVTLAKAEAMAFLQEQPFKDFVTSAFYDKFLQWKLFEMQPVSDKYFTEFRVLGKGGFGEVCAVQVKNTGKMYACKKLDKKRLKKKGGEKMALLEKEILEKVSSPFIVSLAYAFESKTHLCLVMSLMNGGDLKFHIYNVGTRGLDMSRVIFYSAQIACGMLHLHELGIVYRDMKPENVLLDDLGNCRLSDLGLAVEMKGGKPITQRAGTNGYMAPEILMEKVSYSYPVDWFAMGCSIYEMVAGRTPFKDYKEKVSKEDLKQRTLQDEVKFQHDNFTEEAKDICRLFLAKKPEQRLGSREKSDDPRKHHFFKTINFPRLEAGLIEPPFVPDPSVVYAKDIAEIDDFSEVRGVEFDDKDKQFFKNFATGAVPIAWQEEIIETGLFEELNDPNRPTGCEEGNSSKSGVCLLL", "assay": "GRK7 phosphorylation of light-activated rhodopsin", "format": "biochemical", "conditions": "peptides 10, 30 and 100 μM; four or more experiments in duplicate", "summary_of_the_method": "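Substrate is urea-stripped bovine rod outer segment rhodopsin (0.5 μM in reaction buffer; 0.5–4 μM per legend), light-activated at 475 nm for 30 s. Peptides are dissolved in DMSO (2–4% final) and quantified by A280. Results are normalised to the no-peptide control as mean ± SEM.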"}, "[5]": {"target": "Human His6-tagged GRK5 (human) (UniProt P34947)", "sequence (P34947 whole entry)": "as the sequence (P34947 whole entry) above"}, "[6]": {"target": "Human His6-tagged GRK5 (human) (UniProt P34947)", "remark": "listed apart in the source"}, "[7]": {"target": "light-activated rhodopsin in urea-stripped bovine rod outer segments (bovine) (UniProt P02699)", "sequence (P02699 whole entry)": "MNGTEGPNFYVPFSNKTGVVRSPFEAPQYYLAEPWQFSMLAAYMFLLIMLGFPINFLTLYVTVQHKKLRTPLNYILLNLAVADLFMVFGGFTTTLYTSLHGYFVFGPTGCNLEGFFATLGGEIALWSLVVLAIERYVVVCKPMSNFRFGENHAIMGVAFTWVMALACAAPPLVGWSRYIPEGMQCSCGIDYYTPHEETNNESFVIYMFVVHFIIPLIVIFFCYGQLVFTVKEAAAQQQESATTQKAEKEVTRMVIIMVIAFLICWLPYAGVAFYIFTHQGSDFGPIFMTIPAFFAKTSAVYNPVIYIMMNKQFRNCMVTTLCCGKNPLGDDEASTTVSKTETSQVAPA"}}, "note": "Square brackets hold non-standard residues; d marks the D form. Peptide text beside a SMILES is read from it. Nle = CCCC[C@H](N)C(=O)O", "data": [{"molecule": "CCCC[C@H](NC(=O)[C@H](CCC(=O)O)NC(=O)[C@H](CC(N)=O)NC(=O)[C@H](CCC(N)=O)NC(=O)[C@H](Cc1c[nH]c2ccccc12)NC(=O)[C@@H]1CCCN1C(=O)[C@@H](NC(=O)[C@H](CO)NC(=O)[C@@H](NC(C)=O)C(C)C)[C@@H](C)CC)C(=O)N[C@H](C(=O)N[C@@H](CCC(=O)O)C(N)=O)[C@@H](C)CC", "note": "[α10] (Ac-VSIPWQNE[Nle]IE-NH2)", "values": [{"measurement": "Inhibition of GRK5 phosphorylation of rhodopsin", "setting": "GRK5 [1]", "result": "inhibited"}, {"measurement": "Inhibition of GRK2 phosphorylation of rhodopsin", "setting": "GRK2 [2]", "result": "less inhibition"}, {"measurement": "% inhibition of GRK5 phosphorylation of tubulin", "setting": "GRK5 [3]; 100 μM peptide, 100 nM GRK5, 60 min", "result": "~ 45%"}, {"measurement": "Effect on GRK2 phosphorylation of tubulin, basal activity", "setting": "GRK2 [4]", "result": "not significant"}, {"measurement": "Inhibition of GRK6 phosphorylation of rhodopsin", "setting": "GRK6", "result": "inhibited"}, {"measurement": "Inhibition of GRK7 phosphorylation of rhodopsin", "setting": "GRK7", "result": "inhibited"}]}, {"molecule": "Ac-S[Nle]FFDRFLQWK-NH2 [Peptide T4]", "values": [{"measurement": "% Inhibition (100 μM) of GRK5 phosphorylation of rhodopsin", "setting": "GRK5 [1]", "result": 72, "unit": "%"}]}, {"molecule": "Ac-S[Nle]FFDRFLQAKWLER-NH2 [Peptide W173A]", "values": [{"measurement": "% Inhibition (100 μM) of GRK5 phosphorylation of rhodopsin", "setting": "GRK5 [1]", "result": "~26", "unit": "%"}]}, {"molecule": "Ac-ILENLKDCGLF-NH2 [TCT, reference compound]", "values": [{"measurement": "IC50", "setting": "GRK5 [1]", "result": "~10", "unit": "µM"}, {"measurement": "Inhibition of GRK5 phosphorylation of rhodopsin", "setting": "GRK5 [1]", "result": "showed inhibition"}, {"measurement": "Inhibition of GRK2 phosphorylation of rhodopsin", "setting": "GRK2 [2]", "result": "relatively inactive"}, {"measurement": "Effect on GRK5 phosphorylation of tubulin, basal activity", "setting": "GRK5 [3]; 60 min", "result": "no significant effect"}, {"measurement": "Effect on GRK2 phosphorylation of tubulin, basal activity", "setting": "GRK2 [4]", "result": "no significant effect"}, {"measurement": "Inhibition of GRK6 phosphorylation of rhodopsin", "setting": "GRK6", "result": "showed inhibition"}, {"measurement": "Inhibition of GRK7 phosphorylation of rhodopsin", "setting": "GRK7", "result": "showed inhibition"}]}, {"molecule": "CCCC[C@H](NC(=O)[C@H](CO)NC(C)=O)C(=O)N[C@@H](Cc1ccccc1)C(=O)N[C@@H](Cc1ccccc1)C(=O)N[C@@H](CC(=O)O)C(=O)N[C@@H](CCCNC(=N)N)C(=O)N[C@@H](Cc1ccccc1)C(=O)N[C@@H](CC(C)C)C(=O)N[C@@H](CCC(N)=O)C(=O)N[C@@H](Cc1c[nH]c2ccccc12)C(=O)N[C@@H](CCCCN)C(=O)N[C@@H](Cc1c[nH]c2ccccc12)C(=O)N[C@@H](CC(C)C)C(N)=O", "note": "[Peptide T2] (Ac-S[Nle]FFDRFLQWKWL-NH2)", "values": [{"measurement": "IC50", "setting": "GRK5 [1]", "result": "5.2 ± 2", "unit": "µM"}, {"measurement": "inhibition at 100 µM", "setting": "GRK5 [1]", "result": 98, "unit": "%"}]}, {"molecule": "CCCC[C@H](NC(=O)[C@H](CO)NC(C)=O)C(=O)N[C@@H](Cc1ccccc1)C(=O)N[C@@H](Cc1ccccc1)C(=O)N[C@@H](CC(=O)O)C(=O)N[C@@H](CCCNC(=N)N)C(=O)N[C@@H](Cc1ccccc1)C(=O)N[C@@H](CC(C)C)C(=O)N[C@@H](CCC(N)=O)C(=O)N[C@@H](Cc1c[nH]c2ccccc12)C(=O)N[C@@H](CCCCN)C(=O)N[C@@H](Cc1c[nH]c2ccccc12)C(N)=O", "note": "[Peptide T3] (Ac-S[Nle]FFDRFLQWKW-NH2)", "values": [{"measurement": "IC50", "setting": "GRK5 [1]", "result": "6.1 ± 4.4", "unit": "µM"}, {"measurement": "inhibition at 100 µM", "setting": "GRK5 [1]", "result": 97, "unit": "%"}]}, {"molecule": "α9 (164–178) peptide of GRK5", "values": [{"measurement": "GRK5 phosphorylation of light-activated rhodopsin: IC50 of inhibition", "setting": "[5]", "result": 15.9, "unit": "µM"}]}, {"molecule": "Ac-PIGRLLFRQFC-NH2", "note": "[α3 (61–71) peptide of GRK5]", "values": [{"measurement": "GRK5 phosphorylation of tubulin: IC50 of inhibition", "setting": "[6]", "result": 30, "unit": "µM"}]}, {"molecule": "Ac-ILENLKDCGLF-NH2", "note": "[Gα transducin C-tail peptide TCT (340–350) K341L]", "values": [{"measurement": "GRK5 phosphorylation of light-activated rhodopsin: IC50 of inhibition", "setting": "[7]", "result": 10, "unit": "µM"}]}]}
